SMILES strings stand for the structures. The source made the active and inactive calls. The rule behind the calls is not given here.

Experiment [1] deals with T1, Protein kinase C (PKC) (Homo sapiens) (UniProt O94806+P41743+P17252+P05129+Q05655+P05771+Q05513+Q02156+P24723+Q15139+Q04759). As to the kind of experiment: Induction of apoptosis in CCL19-induced human CD4+ T-cells infected with latent HIV-1 assessed as caspase-3 activation at 100 nM incubated for 48 hrs in presence of 2 uM ionomycin by incubated for 48 hrs by FACS. Format: cell-based. As to conditions: CD4+ T cell, filed as activator. In a few lines: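 Latency model: healthy-donor CD4+ T-cells given 100 nM CCL19 for 2 days, infected with HIV-1 NL4-3, kept 5 days in IL-2. Stimulated 2 days with 1 µM drug or 100 nM PMA plus 2 µM ionomycin. Cells fixed and permeabilized, co-stained with anti-p24 and anti-active caspase-3 mAbs; active caspase-3 read by flow cytometry separately in p24+ and p24− cells. Two donors.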

Experiment [2] relates to ACH-2 cell line. Nature of the experiment: Induction of apoptosis in human ACH-2 cells at 1 uM incubated for 48 hrs after pre-incubated for 2 hrs with 20 uM caspase inhibitor Q-VD-Oph by propidium iodide/annexin-V staining based flow cytometry. Format: functional, cell-based. In a few lines:
(§1)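 ACH-2 or U1 cells pretreated 2 h with 20 µM pan-caspase inhibitor Q-VD-Oph, then exposed to 1 µM compound for 48 h. Annexin-V/PI staining by flow cytometry; apoptotic proportions compared with and without Q-VD-Oph. Mean ± S.D.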
Background: In flow cytometry, cells or beads pass a laser one at a time.

The subject of experiment [3] is J-Lat 6.3. Nature of the experiment: Induction of apoptosis in human J-Lat 6.3 cells assessed as caspase-3 activation at 10 nM incubated for 24 hrs by flow cytometry (reference value: 2.43%). Format: functional. In a few lines:
(§2)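 Cells fixed in 1% paraformaldehyde, permeabilized, stained 30 min on ice with anti-active caspase-3 mAb, and analysed by flow cytometry. Three independent experiments.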

In experiment [4] the test system is J-Lat 6.3. As to the kind of experiment: Induction of apoptosis in human J-Lat 6.3 cells assessed as caspase-3 activation at 10 nM incubated for 24 hrs by flow cytometry. Format: functional. In a few lines: as §2
Experiment [5] in a line: Induction of apoptosis in human CEM A3.01 cells assessed as caspase-3 activation at 10 nM incubated for 24 hrs by flow cytometry. Format: functional. The method, boiled down:
as §2

The test system of experiment [6] is U1. Nature of the experiment: Induction of apoptosis in human U1 cells at 1 uM incubated for 48 hrs after pre-incubated for 2 hrs with 20 uM caspase inhibitor Q-VD-Oph by propidium iodide/annexin-V staining based flow cytometry. Format: functional, cell-based. In a few lines:
as §1

For experiment [7], the system named is U1. Nature of the experiment: Induction of apoptosis in human U1 cells assessed as caspase-3 activation at 10 nM incubated for 24 hrs by flow cytometry (reference value: 1.86%). Format: functional. In a few lines: as §2
The subject of experiment [8] is ACH-2 cell line. Nature of the experiment: Induction of apoptosis in human ACH-2 cells at 1 uM incubated for 48 hrs by propidium iodide/annexin-V staining based flow cytometry (reference value: 3.16%). Format: functional.
In experiment [9] the test system is Jurkat. Nature of the experiment: Induction of apoptosis in human Jurkat cells assessed as caspase-3 activation at 10 nM incubated for 24 hrs by flow cytometry. Format: functional. The method, boiled down:
as §2

The test system of experiment [10] is U1. Nature of the experiment: Induction of apoptosis in human U1 cells assessed as caspase-3 activation at 10 nM incubated for 24 hrs by flow cytometry. Format: functional. In a few lines: as §2
The subject of experiment [11] is J-Lat 6.3. As to the kind of experiment: Induction of apoptosis in human J-Lat 6.3 cells at 1 uM incubated for 48 hrs by propidium iodide/annexin-V staining based flow cytometry (reference value: 3.16%). Format: functional.
Experiment [12] concerns U1. Nature of the experiment: Induction of apoptosis in human U1 cells at 1 uM incubated for 48 hrs by propidium iodide/annexin-V staining based flow cytometry (reference value: 3.16%). Format: functional.
Experiment [13] relates to ACH-2 cell line. As to the kind of experiment: Induction of apoptosis in human ACH-2 cells assessed as caspase-3 activation at 10 nM incubated for 24 hrs by flow cytometry. Format: functional. In a few lines: as §2
For experiment [14], the system named is J-Lat 6.3 (Homo sapiens). As to the kind of experiment: Induction of apoptosis in human J-Lat 6.3 cells at 1 uM incubated for 48 hrs after pre-incubated for 2 hrs with 20 uM caspase inhibitor Q-VD-Oph by propidium iodide/annexin-V staining based flow cytometry.
The test system of experiment [15] is ACH-2 cell line. As to the kind of experiment: Induction of apoptosis in human ACH-2 cells assessed as cleaved-PARP level at 10 nM incubated for 24 hrs by flow cytometry (reference value: 1.64%). Format: functional. The method, boiled down:
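Cells fixed, permeabilized, stained on ice with anti-cleaved PARP (Asp-214) mAb; % cleaved-PARP cells by flow cytometry. Means ± S.D. of three independent experiments.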

Experiment [16] deals with U-937. As to the kind of experiment: Induction of apoptosis in human U-937 cells assessed as caspase-3 activation at 10 nM incubated for 24 hrs by flow cytometry. Format: functional. The method, boiled down:
as §2

For experiment [17], the target named is T1, Protein kinase C (PKC) (Homo sapiens). Nature of the experiment: Activation of PKC in CCL19-induced human CD4+ T-cells infected with latent HIV-1 assessed as reversal of HIV-1 latency by measuring increase in p24 antigen level at 100 nM incubated for 48 hrs in presence of 2 uM ionomycin by chemiluminescent enzyme immunoassay. Format: cell-based. The following applies: CD4+ T cell, filed as activator.

Experiment [18] has the same target. Nature of the experiment: Activation of PKC in CCL19-induced human CD4+ T-cells infected with latent HIV-1 assessed as reversal of HIV-1 latency by measuring increase in p24 antigen level at 2 uM incubated for 48 hrs in presence of 100 nM PMA by chemiluminescent enzyme immunoassay. The following applies: CD4+ T cell, filed as activator. Format: cell-based.

`CCCCCCCCCCCCCC(=O)O[C@@H]1[C@@H](C)[C@@]2(O)[C@@H](C=C(CO)C[C@]3(O)C(=O)C(C)=C[C@@H]23)[C@@H]2C(C)(C)[C@]12OC(C)=O` [PHORBOL MYRISTATE ACETATE]: the result in experiment [1] and in [17] was Active. The result in experiment [2], in [6] and in experiment [14] was inactive. For the same molecule, the Activity in experiment [3] is given as 19.9%; in experiment [4], 12.9%; in experiment [5], 2.39%; in experiment [7], 8.06%; in experiment [8], 40.3%; in experiment [9] it was 2.03%. Moreover, the Activity in experiment [10] is reported as 33.6%; in experiment [11], 15.2%; in [12], 28.7%; in experiment [13], 27%; in experiment [15], 21.7%; in experiment [16] it was 1.02%.

As for `C[C@H](CCC(=O)O)C[C@H](C)C[C@H](C)C(=O)/C=C(\O)[C@H](C)C[C@H](C)C/C=C/[C@@H](C)[C@@H](O)[C@@H](C)[C@@H](O)C[C@@H]1CC[C@@](C)([C@H]2CC[C@@](C)([C@@H](C)O)O2)O1`, the outcome in [18] was Active.

The values are drawn from ChEMBL document CHEMBL5674882, “Benzolactam-related compounds promote apoptosis of HIV-infected human cells via protein kinase C-induced HIV latency reversal” (J Biol Chem, 2019).
